# Screening data deposited in PubChem BioAssay by The Scripps Research Institute Molecular Screening Center.
# RORa inhibitor: inhibitors of orphan receptor RORA, primary screen, cell-based, luminescence; inhibition, % at 10 µM; Nuclear receptor ROR-alpha (Homo sapiens), P35398; 65,000 tested, 0.43% active; CHO-K1 Gal4-RORA LBD luciferase reporter;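 active = inhibition above the mean of all tested compounds plus 3 SD, cut at about 52% in these data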;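 also: 0% = RORA-transfected cells with DMSO and 100% = mock-transfected cells lacking RORA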
# Target sequence (P35398 whole entry, looked up, the tested form may be a part): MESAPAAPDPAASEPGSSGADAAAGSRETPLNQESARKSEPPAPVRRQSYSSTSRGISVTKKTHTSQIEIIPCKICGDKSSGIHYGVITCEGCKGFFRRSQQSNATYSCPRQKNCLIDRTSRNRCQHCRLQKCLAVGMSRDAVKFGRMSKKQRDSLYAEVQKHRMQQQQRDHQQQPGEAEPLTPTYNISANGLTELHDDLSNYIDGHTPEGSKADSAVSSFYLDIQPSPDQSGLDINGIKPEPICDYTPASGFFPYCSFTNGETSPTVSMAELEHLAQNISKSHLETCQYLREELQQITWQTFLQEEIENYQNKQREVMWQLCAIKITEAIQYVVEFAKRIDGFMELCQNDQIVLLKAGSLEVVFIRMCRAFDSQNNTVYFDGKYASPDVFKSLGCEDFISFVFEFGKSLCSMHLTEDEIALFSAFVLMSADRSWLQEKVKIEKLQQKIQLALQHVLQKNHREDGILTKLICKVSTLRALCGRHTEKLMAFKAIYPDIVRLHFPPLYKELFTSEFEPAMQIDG
#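 Material: transiently transfected CHO-K1 cells, Gal4-DBD/human RORA-LBD fusion plus 5xGal4-luciferase reporter; doses: single concentration per compound, 10 µM final; incubation: 20 h at 37 °C; detection: luminescence from basal luciferase reporter expression; read-out: % inhibition of basal luciferase versus +RORA/-RORA DMSO controls; replication: tested once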
# An asterisk follows results filed as active. This is one part of a sample in which hits are shown more often than they occur.
SMILES,RORa inhibitor
COc1ccc(OC)c(N/C(C)=C/C(=O)c2ccc(C)o2)c1,-2
COc1ccccc1CNC(=O)C(C)NS(=O)(=O)c1ccc(C)cc1 (configuration not stated),34
COc1cc(CN/C(C)=C(\C#N)C(N)=O)cc(OC)c1OC,-15
Cc1oc(-c2ccc3c(c2)OCCO3)cc1C(=O)NC(CCC(=O)O)C(=O)O (configuration not stated),-1
CCC12CN(C(=O)c3ccc(OC)cc3)CC(CC)(CN(C(=O)c3ccc(OC)cc3)C1)C2=O,1
Cc1c(C(=O)N2CCOCC2)sc2nc(-c3ccccc3)cn12,-58
CCOc1ccc(-c2nc(-c3ccccc3)no2)cc1OCC,-49
CCOC(=O)c1c(C)[nH]c(C(=O)C(C)OC(=O)c2cccc(OCc3c(C)noc3C)c2)c1C (configuration not stated),56*
CCOc1ccc(-c2cc(C(=O)NCCCN3CCN(CC)CC3)c3ccccc3n2)cc1,-32
CCC(NC(=O)Nc1ncccc1C)(C(F)(F)F)C(F)(F)F,2
CCOc1cccc(-c2nnc3n2N=C(c2cc(OC)ccc2OC)CS3)c1,-61
c1ccc(-c2noc(-c3ccc4ccccc4c3)n2)nc1,92*
COc1ccccc1CNC(=O)C1COc2ccccc2O1 (configuration not stated),2
CN(C)/C=N/c1cnc(C(=O)c2ccc(Cl)cc2)n1C,-76
Cc1ccc(-c2csc(N3CCC(NS(=O)(=O)c4ccc5c(c4)OCCO5)CC3)n2)cc1,70*
COc1ccc(N2CCN(C(=O)C3CCC(Cn4c(=S)[nH]c5ccccc5c4=O)CC3)CC2)cc1 (configuration not stated),-18
CCNc1nc(-c2ccc(Cl)cc2)cs1,-50
CCOC(=O)C1=C2N(C)c3ccccc3N2CCC1=O,2
O=S(=O)(Nc1nc2ccccc2nc1NCc1ccco1)c1cccs1,9
COc1ccc2[nH]c(=O)c3c(c2c1)OC(C)(C)C=C3,58*
CCOC(=O)N1CCN(Cc2nc3c(c(=O)[nH]c(=O)n3C)n2CCCc2ccccc2)CC1,20
Cc1cc(C(=O)CSc2nnc(-c3ccco3)o2)c(C)n1Cc1ccco1,2
CCCn1c(C)cc(C(=O)CN2C(=O)c3ccccc3C2=O)c1C,-55
CCN(CC)C(=O)COc1ccc(-c2ccccc2)cc1,-44
CC1Cc2ccccc2N1C(=O)CSc1nnc(-c2ccc(S(=O)(=O)N3CCCC3)cc2)o1 (configuration not stated),0
SMILES,RORa inhibitor
O=C(O)CCCCCN1C(=O)CSC1=S,59*
COc1ccc(NC(=O)CSc2nnc(Cn3c(=O)sc4ccccc43)n2C)c(OC)c1,-14
Cc1cc(C)n2nc(SCC(=O)NCc3ccco3)nc2n1,-10
O=C(Nc1ccc(Cl)cc1)c1ccc2c(c1)OCO2,-9
COC(=O)c1ccc(NC(=O)C2CCCN(S(=O)(=O)c3cnc[nH]3)C2)cc1 (configuration not stated),6
CS(=O)(=O)N(CC(=O)O)c1cc(Cl)cc(Cl)c1,10
Cc1cc(/C=N/n2cnnc2)c(C)n1-c1ccc(OCc2ccccc2F)cc1,62*
Cc1cc(C)nc(SC2=CS(=O)(=O)c3ccccc32)n1,65*
CCOC(=O)Cn1nnnc1CN(Cc1ccccc1)Cc1cc2cc(CC)ccc2[nH]c1=O,-58
CCCn1c(-c2ccc(OC)cc2)nc2nc3ccccc3nc21,-4
O=C(NC1=NCCS1)C1COc2ccccc2O1 (configuration not stated),72*
CC(=O)NC(CCS(C)(=O)=O)C(=O)Nc1cccc2ccccc12 (configuration not stated),-10
COc1cc(C(=O)NC2=NCCS2)ccc1OCc1c(C)noc1C,5
CC(C)(C)c1ccc(C(=O)N2CCC(C(=O)NCc3ccncc3)CC2)cc1,-60
CCN1CCN(C(CNS(=O)(=O)c2ccc(OC)cc2)c2cccnc2)CC1 (configuration not stated),-11
Cc1cc(C(F)F)n2nc(C(=O)Nc3ccccc3Br)nc2n1,-8
CCOC(=O)c1c(N)sc(C(=O)Nc2ccc3c(c2)OCO3)c1C,54*
CCN1C(=O)NC(c2cccnc2)C(C(=O)OC)=C1C (configuration not stated),15
COc1ccc(-c2nc(-c3ccccc3OC)no2)cc1OC,-56
O=C(Nc1ccc(Cl)cc1)N1CC=CCC1,-52
COc1cc(NC(=O)CSc2nc(C)cs2)cc(OC)c1,6
c1ccc(-c2nnc(N3CCN(c4ccccn4)CC3)c3ccccc23)cc1,-5
CSCCC(NC(=O)c1ccco1)C(=O)O (configuration not stated),8
c1ccc(-c2nnc(SCc3cn4ccsc4n3)o2)cc1,-42
CC(C)NC(=O)c1cc(=O)n(C)c(=O)n1C,-1
CC(=O)N1CCN(c2ccc(Nc3nc(C)nc4c3oc3ccccc34)cc2)CC1,-18
Cc1ccc2[nH]c3c(N4CCN(Cc5ccc6c(c5)OCO6)CC4)ncnc3c2c1,82*
O=C(Nc1ccc2c(c1)OCO2)C1CCCCN1S(=O)(=O)c1ccc(F)cc1 (configuration not stated),8
CN(C)Cc1cc(C(C)(C)c2cc(CN(C)C)c(O)c(CN(C)C)c2)cc(CN(C)C)c1O,-1
